Consider three molecules from ChEMBL document CHEMBL4017460, “A Tobramycin Vector Enhances Synergy and Efficacy of Efflux Pump Inhibitors against Multidrug-Resistant Gram-Negative Bacteria” (J Med Chem, 2017).

Active and inactive are the calls of the source. The calls are words filed in the database; no cut-off is given here.

Series [1] relates to Pseudomonas aeruginosa. Put plainly: Inhibition of RND efflux pump in Pseudomonas aeruginosa isolate […] assessed as potentiation of minocycline-induced antibacterial activity by measuring minocycline MIC at 8 ug/ml after 18 to 24 hrs by microbroth dilution assay (reference value: 64 ug/ml). The note with it: isolate P262-104354. The gist of the method: (§1)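 Absolute minocycline MIC taken from checkerboard broth dilution with a fixed 8 μg/mL adjuvant. Inoculum was a 0.5 McFarland saline suspension diluted 1:50 in MHB, incubated 37 °C for 18 h. MIC is the lowest concentration with no growth.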
On the technique in general: Dilution methods test growth across graded concentrations, often in twofold steps.

The next series deals with Galleria mellonella. Put plainly: Toxicity in Galleria mellonella assessed as death at 200 mg/kg up to 96 hrs. Type of series: organism-based. The following applies: in vivo.
The test system of series [2] is Pseudomonas aeruginosa. Put plainly: Inhibition of RND efflux pump in Pseudomonas aeruginosa isolate P264-104354 assessed as potentiation of minocycline-induced antibacterial activity at 8 ug/ml after 18 to 24 hrs by checker board assay. In a few lines: (§2)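 Checkerboard in MHB: antibiotic 2-fold diluted along one axis, test agent 2-fold diluted along the other. Overnight culture standardized to 0.5 McFarland in saline, diluted 1:50 in MHB, added to wells, incubated 37 °C for 18 h. MIC is the lowest concentration with no growth. FIC = MIC in combination / MIC alone; FIC index = sum of both FICs.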

The test system of series [3] is Pseudomonas aeruginosa PAO1. Put plainly: Inhibition of RND efflux pump in Pseudomonas aeruginosa PAO1 assessed as potentiation of minocycline-induced bactericidal activity at 0.5 times antibacterial MIC up to 24 hrs by serial dilution assay.
Series [4] concerns Pseudomonas aeruginosa PAO1. Put plainly: Inhibition of RND efflux pump in Pseudomonas aeruginosa PAO1 assessed as potentiation of minocycline-induced antibacterial activity by measuring fold reduction in minocycline MIC at 8 ug/ml after 18 to 24 hrs by microbroth dilution assay relative to minocycline alone. In a few lines:
as §1

The test system of series [5] is Pseudomonas aeruginosa. Put plainly: Inhibition of RND efflux pump in colistin-resistant Pseudomonas aeruginosa isolate 91433 assessed as potentiation of minocycline-induced antibacterial activity at 8 ug/ml after 18 to 24 hrs by checker board assay. The gist of the method: (§3)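 Checkerboard broth microdilution: antibiotic 2-fold diluted along one axis, adjuvant 2-fold diluted along the other. Overnight culture standardized to 0.5 McFarland in saline, diluted 1:50 in MHB, added to wells, 37 °C for 18 h. MIC is the lowest concentration with no growth. FIC = MIC in combination / MIC alone; FICI = sum of the two FICs; FICI ≤0.5 is synergy.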

Series [6] has as its system Pseudomonas aeruginosa. Put plainly: Inhibition of RND efflux pump in colistin-resistant Pseudomonas aeruginosa isolate 91433 assessed as potentiation of minocycline-induced antibacterial activity by measuring fold reduction in minocycline MIC at 8 ug/ml after 18 to 24 hrs by microbroth dilution assay. In a few lines: as §3
Series [7] in a line: Hemolytic activity against ovine erythrocytes at 1000 ug/ml after 30 mins relative to control. Type of series: ADME, cell-based, Ovis aries, Erythrocyte. The note with it: sheep, read-out: Activity.
The test system of series [8] is Pseudomonas aeruginosa. Put plainly: Inhibition of RND efflux pump in XDR Pseudomonas aeruginosa isolate P262-101856 infected in Galleria mellonella assessed as potentiation of minocycline-induced antibacterial activity by measuring larval survival rate at 75 mg/kg co-treated with 75 mg/kg minocycline measured after 24 hrs relative to control. Type of series: organism-based. In a few lines: (§4)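 G. mellonella larvae infected with 1.0 × 10^5/mL CFU of XDR P. aeruginosa 101856. A single-dose injection of agent, alone or with minocycline, given 2 h post-infection. Survival scored up to 24 h. 15 larvae per experiment from different batches, two experiments per dosage (n = 30). Significance 0 vs 24 h at P ≤ 0.05.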

Series [9] concerns Pseudomonas aeruginosa. Put plainly: Inhibition of RND efflux pump in colistin-resistant Pseudomonas aeruginosa isolate 91433 assessed as potentiation of minocycline-induced antibacterial activity by measuring minocycline MIC at 8 ug/ml after 18 to 24 hrs by microbroth dilution assay (reference value: 32 ug/ml). In a few lines:
as §3

Series [10] has as its system Pseudomonas aeruginosa. Put plainly: Inhibition of RND efflux pump in Pseudomonas aeruginosa isolate P262-101856 assessed as potentiation of minocycline-induced antibacterial activity by measuring minocycline MIC at 8 ug/ml after 18 to 24 hrs by microbroth dilution assay (reference value: 128 to 256 ug/ml). In a few lines: as §1
The subject of series [11] is Pseudomonas aeruginosa. Put plainly: Inhibition of RND efflux pump in XDR Pseudomonas aeruginosa isolate P262-101856 infected in Galleria mellonella assessed as potentiation of minocycline-induced antibacterial activity by measuring larval survival rate at 37.5 mg/kg co-treated with 37.5 mg/kg minocycline measured after 24 hrs relative to control. Type of series: organism-based. In a few lines:
as §4

Series [12] relates to Pseudomonas aeruginosa. Put plainly: Antibacterial activity against XDR Pseudomonas aeruginosa isolate P262-101856 infected in Galleria mellonella assessed as protection against bacterial infection by measuring larval death at 75 mg/kg up to 24 hrs relative to control. Type of series: functional. In a few lines: as §4
The nature of series [13]: Cytotoxicity against human JIMT1 cells assessed as reduction in cell viability after 24 hrs by MTS assay. Type of series: cell-based, JIMT-1. Background: Formazan colour is commonly taken as a measure of viable cells.
For series [14], the system named is Pseudomonas aeruginosa PAO1. Put plainly: Inhibition of RND efflux pump in Pseudomonas aeruginosa PAO1 assessed as potentiation of minocycline-induced bactericidal activity up to 1 time antibacterial MIC after 9 hrs by serial dilution assay.
Series [15] has as its system Pseudomonas aeruginosa. Put plainly: Inhibition of RND efflux pump in colistin-resistant Pseudomonas aeruginosa isolate 91433 assessed as potentiation of minocycline-induced antibacterial activity at 0.25 times antibacterial MIC after 18 to 24 hrs by checker board assay. In a few lines:
as §3

In series [16] the test system is Pseudomonas aeruginosa. Put plainly: Inhibition of RND efflux pump in colistin-resistant Pseudomonas aeruginosa isolate 91433 assessed as potentiation of minocycline-induced antibacterial activity by measuring minocycline MIC at 0.25 times antibacterial MIC after 18 to 24 hrs by microbroth dilution assay (reference value: 32 ug/ml). The gist of the method:
as §3

The subject of series [17] is Pseudomonas aeruginosa. Put plainly: Inhibition of RND efflux pump in colistin-resistant Pseudomonas aeruginosa isolate 91433 assessed as potentiation of minocycline-induced antibacterial activity by measuring fold reduction in minocycline MIC at 0.25 times antibacterial MIC after 18 to 24 hrs by microbroth dilution assay. The gist of the method:
as §3

Series [18] concerns Pseudomonas aeruginosa PAO1. Put plainly: Inhibition of RND efflux pump in Pseudomonas aeruginosa PAO1 assessed as potentiation of minocycline-induced antibacterial activity by measuring ratio of minocycline MIC after 25 serial passages to minocycline MIC at sub-MIC after 18 to 24 hrs by microbroth dilution assay.
Series [19] deals with Pseudomonas aeruginosa. Put plainly: Inhibition of RND efflux pump in Pseudomonas aeruginosa isolate […] assessed as potentiation of minocycline-induced antibacterial activity by measuring minocycline MIC at 0.25 times antibacterial MIC after 18 to 24 hrs by microbroth dilution assay (reference value: 64 ug/ml). The note with it: isolate P262-104354. The gist of the method: as §3

Series [20] is described as follows: Cytotoxicity against human DU145 cells assessed as reduction in cell viability after 24 hrs by MTS assay. Type of series: cell-based, DU-145.
Series [21] is described as follows: Toxicity in Galleria mellonella assessed as death at 100 mg/kg after 24 hrs relative to control. The following applies: in vivo, read-out: Activity. Type of series: organism-based.
Series [22] has as its system Pseudomonas aeruginosa. Put plainly: Inhibition of RND efflux pump in Pseudomonas aeruginosa isolate P264-104354 assessed as potentiation of minocycline-induced antibacterial activity at 0.25 times antibacterial MIC after 18 to 24 hrs by checker board assay. In a few lines: as §2

Usually CC50 stands for the concentration at which the toxic effect on the cells reaches its halfway point.

Take `Cl.Cl.Cl.Cl.Cl.Cl.Cl.NC[C@H]1O[C@H](O[C@H]2[C@H](OCCCCCCCCCCCCN3CCN(Cc4cccc5ccccc45)CC3)[C@@H](O[C@H]3O[C@H](CO)[C@@H](O)[C@H](N)[C@H]3O)[C@H](N)C[C@@H]2N)[C@H](N)C[C@@H]1O`: the values for the MIC in the series on Pseudomonas aeruginosa [1], in the series with Pseudomonas aeruginosa [9] and in the series with Pseudomonas aeruginosa [10] were less than 0.5 mg/L, 0.25 mg/L and 4 mg/L, respectively. For the same molecule, the Activity entry in the series on Galleria mellonella is recorded as “Non-Toxic”; in the series with Pseudomonas aeruginosa [12], 100%. In addition, the fractional inhibitory concentration index (FICI) with Pseudomonas aeruginosa [2] is 0.03; in the series on Pseudomonas aeruginosa [5], 0.13. The inhibition result in series [3] is “Active”. The figures for the fold change (FC) (in series [4]; in the series on Pseudomonas aeruginosa [6]) were 16 and 8 to 256, respectively. Also, the hemolysis at 0.5 h, 1000 ug/ml in series [7] was not above 5%. For the same molecule, the Survival worked out at 77% in the series on Pseudomonas aeruginosa [8] and 10% with Pseudomonas aeruginosa [11].

Take `NC[C@H]1C[C@H](C(=O)N[C@H](CCc2ccccc2)C(=O)Nc2ccc3ccccc3c2)N(CCCCCCCCCCCCO[C@@H]2[C@@H](O[C@H]3O[C@H](CO)[C@@H](O)[C@H](N)[C@H]3O)[C@H](N)C[C@H](N)[C@H]2O[C@H]2O[C@H](CN)[C@@H](O)C[C@H]2N)C1`: the CC50 at 24 h in [13] and in series [20] was more than 30 µM each time. In addition, the fold change (FC) is 64 in series [4] and 8 to 256 in the series with Pseudomonas aeruginosa [17]. For the same molecule, the inhibition entry in series [14] is “Active”. Besides, the fractional inhibitory concentration index (FICI) in the series with Pseudomonas aeruginosa [15] is 0.16; in the series with Pseudomonas aeruginosa [22], 0.25. In addition, the figures for the MIC in the series on Pseudomonas aeruginosa [16], in the series on Pseudomonas aeruginosa [19] and with Pseudomonas aeruginosa [10] were 0.25 mg/L, less than 0.5 mg/L and less than 1 mg/L, respectively. The Ratio in [18] turned out to be 2. Further, in series [21], the mortality at 24 h turned out to be 100%.

In the case of `Cl.Cl.Cl.Cl.Cl.Cl.NC[C@H]1O[C@H](O[C@H]2[C@H](OCCCCCCCCCCCCN3CC[C@@H](c4ccc(F)cc4)[C@H](COc4ccc5c(c4)OCO5)C3)[C@@H](O[C@H]3O[C@H](CO)[C@@H](O)[C@H](N)[C@H]3O)[C@H](N)C[C@@H]2N)[C@H](N)C[C@@H]1O`, the results for the MIC with Pseudomonas aeruginosa [1], in the series on Pseudomonas aeruginosa [9] and in the series with Pseudomonas aeruginosa [10] were less than 0.5 mg/L, 0.25 mg/L and 1 mg/L, respectively. The Activity result with Galleria mellonella is on record as “Non-Toxic”; in the series on Pseudomonas aeruginosa [12], 100%. Also, the values for the fractional inhibitory concentration index (FICI) with Pseudomonas aeruginosa [2] and in the series on Pseudomonas aeruginosa [5] were 0.06 and 0.19, respectively. Besides, in [3], the inhibition entry was “Active”. Besides, the Ratio in series [18] was determined as 2. Also, the fold change (FC) in the series with Pseudomonas aeruginosa [6] lay within 8 to 256. The hemolysis at 0.5 h, 1000 ug/ml in series [7] is not above 5%. In addition, the Survival in the series with Pseudomonas aeruginosa [8] was found to be 56%.
